The source made the active and inactive calls. No cut-off for these calls is given here.

Assay [1] concerns HeLa. Nature of the assay: Induction of mitosis in human HeLa cells assessed as cyclin B1 level at 18 hrs by flow cytometric analysis. Format: functional, cell-based.
The subject of assay [2] is DLD-1. The assay is described as follows: Induction of cell cycle arrest in human DLD-1 cells assessed as accumulation of cells at mitotic stage upto 6 hrs by SEM analysis. It is filed as functional, cell-based.
The test system of assay [3] is HeLa. The assay is described as follows: Induction of cell cycle arrest in human HeLa cells assessed as accumulation of cells at mitotic stage measured after 2 hrs. Format: functional, cell-based. In a few lines:
(§1)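 Mitotic HeLa cells were collected by selective detachment after a 12-h nocodazole block, washed free of nocodazole, and replated in the drug combinations. Cells were harvested at set times. Mitotic index was scored by MPM-2 reactivity, cyclin B1 was measured by immunoblot, and DNA content was read as histograms.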

The test system of assay [4] is HeLa. The assay is described as follows: Induction of cell cycle arrest in human HeLa cells assessed as increase in cyclin B1 level measured after 2 hrs by immunoblot analysis. Format: functional, cell-based. In a few lines:
as §1

Assay [5] deals with HeLa. The assay is described as follows: Induction of cell cycle arrest in human HeLa cells assessed as mitotic index measured after 6 hrs relative to control. It is filed as functional.
The nature of assay [6]: Inhibition of reassociation of kinetochore with BubR1 in human DLD-1 cells assessed as inter-kinetochore distance measured for 40 mins (reference value: 0.89+/-0.20 uM). It is filed as functional.
Assay [7] in a line: Inhibition of reassociation of kinetochore with BubR1 in human DLD-1 cells assessed as BubR1/ACA fluorescence ratio measured for 40 mins (reference value: 2.23+/-1.21). Format: functional.
In a further assay the test system is A549. The assay is described as follows: Induction of endoreduplication in human A549 cells measured after 48 hrs. It is filed as functional, cell-based.
A further assay deals with hTERT-HME1. The assay is described as follows: Induction of endoreduplication in human HME cells measured after 48 hrs. Format: functional, cell-based.
Assay [8] has as its system HeLa. The assay is described as follows: Induction of mitosis in human HeLa cells assessed as peaked mitotic index at 10 hrs by flow cytometric analysis. It is filed as functional, cell-based. On the technique in general: Flow cytometry measures light scatter and fluorescence of single cells or particles in a stream.
Assay [9] concerns DLD-1. The assay is described as follows: Inhibition of chromosome alignment in human DLD-1 cells assessed as reduction of metaphase and anaphase spindle proportion for 1 hr. Format: functional, cell-based.
In assay [10] the test system is DLD-1. The assay is described as follows: Inhibition of chromosome alignment in human DLD-1 cells assessed as abnormal chromosome appearance upto 6 hrs. Format: functional, cell-based.
The subject of assay [11] is DLD-1. The assay is described as follows: Inhibition of sister chromatid separation in human DLD-1 cells. Format: functional, cell-based.
Assay [12] has as its system HeLa. Nature of the assay: Induction of cell cycle arrest in human HeLa cells assessed as increase in cyclin B1 level measured after 1 hr by immunoblot analysis. It is filed as functional, cell-based. In a few lines:
as §1
Background: A western blot detects proteins with antibodies after separation by electrophoresis.

Assay [13] relates to HeLa. Nature of the assay: Effect on nocodazole pretreated human HeLa cells assessed as compromising of microtubule polymerization induced spindle check point function. Format: functional, cell-based.
Assay [14] has as its system HeLa. Nature of the assay: Induction of cell cycle arrest in 12 hrs nocodazole block pretreated human HeLa cells assessed as mitotic stage exit in presence of nocodazole measured after 4 hrs. It is filed as functional, cell-based. The essentials: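 HeLa cells were held in a nocodazole block for 2 or 12 h, and mitotic cells were harvested. They were replated in nocodazole alone or nocodazole plus test drug. Mitotic index was scored by MPM-2 reactivity after 4 h.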

In assay [15] the test system is DLD-1. Nature of the assay: Effect on human DLD-1 cells assessed as localization of Aurora B to centromere measured after 1 hr by immunofluorescence imaging analysis. Format: functional, cell-based.
Assay [16] has as its system DLD-1. Nature of the assay: Effect on human DLD-1 cells assessed as localization of survivin to centromere measured after 1 hr by immunofluorescence imaging analysis. It is filed as functional, cell-based.
The subject of assay [17] is DLD-1. Nature of the assay: Effect on human DLD-1 cells assessed as reduction in kinetochore bound BubR1 measured after 1 hr by immunofluorescence imaging analysis. Format: functional, cell-based.
Assay [18] concerns DLD-1. Nature of the assay: Effect on human DLD-1 cells assessed as reduction in kinetochore bound CenP-E measured after 1 hr by immunofluorescence imaging analysis. It is filed as functional, cell-based.
The subject of assay [19] is DLD-1. Nature of the assay: Effect on human DLD-1 cells assessed as reduction in kinetochore bound Mad2 measured after 1 hr by immunofluorescence imaging analysis. Format: functional, cell-based.
The subject of assay [20] is DLD-1. The assay is described as follows: Effect on human DLD-1 cells assessed as reduction in fluorescence intensity of kinetochore bound BubR1/ACA ratio in presence of nocodazole measured by immunofluorescence imaging analysis relative to control. It is filed as functional. Details: scale not given: the % may be the effect or the level left.
For assay [21], the target named is Mitotic checkpoint serine/threonine-protein kinase BUB1 beta (Homo sapiens) (UniProt O60566). Nature of the assay: Inhibition of BubR1 phosphorylation in mitotic human HeLa cells released from G1/S blocks by immunoblotting analysis. It is filed as cell-based.
Chain of Mitotic checkpoint serine/threonine-protein kinase BUB1 beta (Homo sapiens) (O60566 whole entry): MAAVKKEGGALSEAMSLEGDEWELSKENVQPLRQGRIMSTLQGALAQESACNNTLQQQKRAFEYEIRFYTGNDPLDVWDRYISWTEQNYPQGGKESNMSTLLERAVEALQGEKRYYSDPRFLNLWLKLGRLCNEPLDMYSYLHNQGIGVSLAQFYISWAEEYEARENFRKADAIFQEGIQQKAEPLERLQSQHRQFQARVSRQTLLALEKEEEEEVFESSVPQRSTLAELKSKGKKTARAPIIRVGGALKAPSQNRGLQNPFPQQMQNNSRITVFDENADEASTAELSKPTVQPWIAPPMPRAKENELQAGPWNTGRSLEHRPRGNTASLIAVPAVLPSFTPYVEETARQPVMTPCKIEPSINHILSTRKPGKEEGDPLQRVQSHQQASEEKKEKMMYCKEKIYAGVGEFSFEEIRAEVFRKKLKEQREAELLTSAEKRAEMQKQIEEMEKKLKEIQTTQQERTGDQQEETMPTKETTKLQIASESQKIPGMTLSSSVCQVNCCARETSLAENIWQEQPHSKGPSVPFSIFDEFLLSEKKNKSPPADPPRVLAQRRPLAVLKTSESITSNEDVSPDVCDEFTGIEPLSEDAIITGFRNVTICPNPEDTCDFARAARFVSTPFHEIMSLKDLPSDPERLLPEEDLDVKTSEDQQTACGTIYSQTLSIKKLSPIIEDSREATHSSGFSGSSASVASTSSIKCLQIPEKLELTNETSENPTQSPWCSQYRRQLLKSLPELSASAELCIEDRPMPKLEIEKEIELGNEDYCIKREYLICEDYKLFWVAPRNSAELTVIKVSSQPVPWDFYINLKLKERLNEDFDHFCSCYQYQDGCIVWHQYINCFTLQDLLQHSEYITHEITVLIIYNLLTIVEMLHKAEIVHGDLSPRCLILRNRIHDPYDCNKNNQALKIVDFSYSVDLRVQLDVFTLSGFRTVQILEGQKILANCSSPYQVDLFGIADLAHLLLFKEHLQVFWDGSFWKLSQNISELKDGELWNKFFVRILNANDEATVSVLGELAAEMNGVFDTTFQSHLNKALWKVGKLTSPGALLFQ
The target is the same in assay [22]. The assay is described as follows: Inhibition of BubR1 phosphorylation in mitotic human HeLa cells released from G1/S blocks in presence of nocodazole by immunoblotting analysis. It is filed as cell-based.
For assay [23] the target is unchanged. Nature of the assay: Inhibition of BubR1 immunoprecipitate phosphorylation in mitotic human HeLa cells released from G1/S blocks. Format: cell-based.
For another assay, the system named is DLD-1 (Homo sapiens). The assay is described as follows: Effect on paclitaxel pretreated human DLD-1 cells assessed as compromising of microtubule polymerization induced spindle check point function.

On to `COC(=O)Nc1nc2cc(C(=O)c3cccs3)ccc2[nH]1` [NOCODAZOLE], for which the result with HeLa [1], in the assay on DLD-1 [2], in the assay with HeLa [3] and in the assay on HeLa [4] was Active. Besides, in the assay with HeLa [5], the Activity is recorded as roughly 25%.
As for `CC(=O)O[C@H]1C(=O)[C@@]2(C)[C@H]([C@H](OC(=O)c3ccccc3)[C@]3(O)C[C@H](OC(=O)[C@H](O)[C@@H](NC(=O)c4ccccc4)c4ccccc4)C(C)=C1C3(C)C)[C@]1(OC(C)=O)CO[C@@H]1C[C@@H]2O` [PACLITAXEL], the Activity is on record as roughly 25% with HeLa [5] and 3.86 in assay [7]. Further, the inter-kinetochore distance in assay [6] is 0.58 µm.
In the case of `COc1cc2c(Nc3ccc(NC(=O)c4ccccc4)cc3)ncnc2cc1OCCCN1CCOCC1`, the result in the assay with A549, with hTERT-HME1, in the assay with HeLa [8], with HeLa [1], in the assay with DLD-1 [2] and in the assay on HeLa [12] was Active. For the same compound, the result with HeLa [13], with HeLa [14], in the assay with DLD-1 [15], in the assay on DLD-1 [16], with DLD-1 [17] and with DLD-1 [18] was Active. Moreover, the result in the assay with DLD-1 [19] and in the assay on DLD-1 (Homo sapiens) was Active. Besides, the inhibition result (in the assay on DLD-1 [9]; in the assay on DLD-1 [10]; in assay [21]; in assay [22]) was “Active” each time. For the same compound, the inhibition entry (in the assay on DLD-1 [11]; in [23]) was “inactive” each time. Moreover, the Activity in the assay with DLD-1 [20] is given as 0%.

(Values after ChEMBL document CHEMBL5661966, “Aurora B couples chromosome alignment with anaphase by targeting BubR1, Mad2, and Cenp-E to kinetochores” (J Cell Biol, 2003).)
